From ChEMBL document CHEMBL4477200, “Design, Synthesis, and Preclinical Evaluation of 4-Substituted-5-methyl-furo[2,3-d]pyrimidines as Microtubule Targeting Agents That Are Effective against Multidrug Resistant Cancer Cells” (J Med Chem, 2016)
Active and inactive are the calls of the source. No cut-off for these calls is given here.

Key:
[1] = test system: SK-OV-3; assay: Antiproliferative activity against multidrug resistant human SKOV3 cells expressing MDR1-M6/6 after 48 hrs by SRB assay; type: functional, cell-based; conditions: SK-OV-3, 48 h
Procedure, shortened: (§1)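 SRB assay; IC50 is the mean of three independent experiments, each run in triplicate. Cells were kept at 37 °C under 5% CO2. HeLa and SK-OV-3 lines (parental and MDR1-M6/6) were grown in Basal Medium Eagle with 10% FBS, 1% GlutaMAX and 50 µg/mL gentamycin. HeLa WTβIII was grown in DMEM with 10% FBS.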

[2] = test system: HeLa; assay: Antiproliferative activity against human HeLa cells after 48 hrs by SRB assay; type: functional, cell-based; procedure, shortened: as §1
[3] = test system: SK-OV-3; assay: Cytotoxicity against human SKOV3 cells assessed as growth inhibition after 48 hrs by SRB assay; type: functional, cell-based; conditions: SK-OV-3, 48 h; procedure, shortened: as §1
[4] = biological target: Tubulin (Homo sapiens) (UniProt P68371+Q9H4B7+P0DPH7+P68366+Q13509+Q71U36+P04350+Q3ZCM7+P07437+P68363+Q9BQE3+Q6PEY2+Q13885+Q9BVA1+Q9BUF5); assay: Induction of microtubule disruption in human HeLa cells assessed as multipolarization of spindle at 5 times IC50 incubated for 18 hrs by indirect immunofluorescence analysis relative to vehicle-treated control; type: cell-based
Procedure, shortened: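 Mitotic spindles and microtubules were imaged by indirect immunofluorescence with a β-tubulin antibody and compared with vehicle-treated cells.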

[5] = test system: Tubulin (Rattus norvegicus); assay: Induction of microtubule depolymerization in rat A10 cells at 2 times EC50 incubated for 18 hrs by indirect immunofluorescence analysis
[6] = test system: HeLa; assay: Relative ratio of IC50 for human HeLa cells expressing wild type beta3 tubulin to IC50 for human HeLa cells; type: functional
[7] = test system: HeLa; assay: Antiproliferative activity against multidrug resistant human HeLa cells expressing wild type beta3 tubulin after 48 hrs by SRB assay; type: functional, cell-based; procedure, shortened: as §1
[8] = test system: HeLa; assay: Cell cycle arrest in human HeLa cells assessed as accumulation at G2/M phase at 5 times IC50 after 18 hrs by flow cytometry (reference value: 17.11 +/- 1.09%); type: functional
[9] = test system: SK-OV-3; assay: Relative ratio of IC50 for human SKOV3 cells expressing MDR1-M6/6 to IC50 for human SKOV3 cells; type: functional
Procedure, shortened: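 Rr is the IC50 in Pgp-expressing SK-OV-3 MDR1-M6/6 cells divided by the IC50 in parental SK-OV-3 cells. Both IC50s come from the SRB assay, averaging three independent experiments run in triplicate.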

[10] = biological target: T1, Tubulin (Bos taurus) (UniProt Q6B856+Q862L2+Q862F3); assay: Inhibition of [3H]colchicine binding to tubulin in bovine brain homogenate at 5 uM incubated for 10 mins by DEAE-cellulose filter assay; type: tissue-based
[11] = biological target: Tubulin (Bos taurus, UniProt Q6B856+Q862L2+Q862F3); assay: Inhibition of tubulin assembly in bovine brain […] assessed as reduction in turbidity increase preincubated for 15 mins followed by GTP addition measured for 20 mins by spectrophotometric analysis
Procedure, shortened: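 Purified bovine brain tubulin, 1.0 mg/mL (10 µM), was preincubated 15 min at 30 °C in 0.8 M monosodium glutamate (pH 6.6) with compound and 4% DMSO. Mixtures were chilled and 0.4 mM GTP added. Turbidity was followed for 20 min at 30 °C. IC50 is the concentration halving the turbidity increase, interpolated between tested concentrations.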

[12] = biological target: T1, Tubulin (Bos taurus); assay: Displacement of [3H]colchicine from tubulin in bovine brain homogenate at 1 uM incubated for 10 mins by DEAE-cellulose filter assay; type: tissue-based
[13] = test system: MDA-MB-435; assay: Antitumor activity against human MDA-MB-435 cells xenografted in nude mouse assessed as tumor growth inhibition at 20 mg/kg, ip dosed on days 0 , 2, 4, 6, 8 and 11 relative to control

SMILES	IC50 [1]	IC50 [2]	IC50 [3]	Activity [4]	Activity [5]	Ratio IC50 [6]	IC50 [7]	Activity [8]	Ratio IC50 [9]	inhibition [10]	IC50 [11]	inhibition [12]	TGI [13]
CCc1ccc(N(C)c2ncnc3occ(C)c23)cc1	162 nM	120 nM	156 nM	Active	Active	1.3	159 nM	76.19%	1	–	–	–	–
CCCCN(c1ccc(OC)cc1)c1ncnc2occ(C)c12	200 nM	111 nM	148 nM	Active	Active	1	116 nM	64.96%	1.4	87%	1300 nM	61%	–
CSc1ccc(N(C)c2ncnc3occ(C)c23)cc1	32.1 nM	15.7 nM	18.6 nM	Active	Active	0.9	14.9 nM	64.09%	1.7	94%	1200 nM	79%	–
CC(=O)O[C@H]1C(=O)[C@@]2(C)[C@H]([C@H](OC(=O)c3ccccc3)[C@]3(O)C[C@H](OC(=O)[C@H](O)[C@@H](NC(=O)c4ccccc4)c4ccccc4)C(C)=C1C3(C)C)[C@]1(OC(C)=O)CO[C@@H]1C[C@@H]2O	–	–	–	–	–	–	–	–	–	–	–	–	Active
CCCN(c1ccc(OC)cc1)c1ncnc2occ(C)c12	71 nM	33.8 nM	40.3 nM	Active	Active	1	35.3 nM	89.25%	1.8	92%	1100 nM	75%	–
COc1ccc(/C=C\c2cc(OC)c(OC)c(OC)c2)cc1O [COMBRETASTATIN A4]	–	–	–	–	–	–	–	67.58%	–	–	–	–	–
COc1ccc(N(c2ncnc3occ(C)c23)C(C)C)cc1	–	–	–	–	–	–	–	–	–	47%	3000 nM	–	–
CCN(c1ccc(OC)cc1)c1ncnc2occ(C)c12	18.3 nM	15.8 nM	14.5 nM	Active	Active	0.9	14.6 nM	63.76%	1.3	95%	970 nM	84%	–
